Screening data from PubChem BioAssay.
ADAM17 inh – inhibits human ADAM17. AID 720648. hit rate 0.83% among 370,000. inhibition, % at 6.95 µM. recombinant ADAM17, EDANS/DABCYL FRET peptide cleavage;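 active = inhibition above the mean of compounds lying between control limits plus 3 SD, set per campaign, cut at about 8.5% in these data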;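 note: 0% = DMSO-only wells as the low control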
Target sequence (P78536 215-824 limits assumed): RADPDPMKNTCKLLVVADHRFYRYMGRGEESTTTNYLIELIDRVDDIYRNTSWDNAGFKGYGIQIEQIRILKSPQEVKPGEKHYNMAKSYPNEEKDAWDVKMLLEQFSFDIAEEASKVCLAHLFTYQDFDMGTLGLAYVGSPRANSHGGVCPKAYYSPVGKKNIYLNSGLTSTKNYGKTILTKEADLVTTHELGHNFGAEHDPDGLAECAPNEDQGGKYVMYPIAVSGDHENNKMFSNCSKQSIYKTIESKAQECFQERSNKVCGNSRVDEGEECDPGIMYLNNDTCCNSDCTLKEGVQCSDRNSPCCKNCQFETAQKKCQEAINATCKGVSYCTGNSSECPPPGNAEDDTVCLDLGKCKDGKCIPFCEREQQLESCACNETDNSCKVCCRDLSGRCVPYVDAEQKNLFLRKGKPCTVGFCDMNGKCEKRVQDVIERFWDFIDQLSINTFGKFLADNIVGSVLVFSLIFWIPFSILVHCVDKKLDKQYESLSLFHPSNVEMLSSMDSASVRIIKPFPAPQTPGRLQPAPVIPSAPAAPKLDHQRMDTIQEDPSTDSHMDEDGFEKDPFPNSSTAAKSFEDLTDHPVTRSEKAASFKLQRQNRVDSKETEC
NR3A LBD binder – modulators (binders) of human NR3A ligand-binding domain | NR3A LBD differential scanning fluorimetry, Tm shift; 0% = protein alone, 100% = glycine-bound protein | Tm shift relative to glycine control, % at 25 µM | hit rate 2.5% among 340,000 | AID 1259313;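 active = melting temperature shift of at least 10% of the positive control shift, at one fixed dose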
ADAM10 inh – inhibits human ADAM10. hit rate 0.62% among 370,000. recombinant ADAM10, EDANS/DABCYL FRET peptide cleavage, 3 h. inhibition, % at 7 µM;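 active = inhibition above a per-campaign cutoff equal to the mean of compounds falling between control-based bounds plus 3 SD, cut at about 20% in these data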;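 note: 0% = DMSO wells while the 100% control is not disclosed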
MT1-MMP act inh – inhibitors of human MT1-MMP activation; P50281; HT1080 RFP-PRO-GFP cells, GFP/RFP ratio fluorescence, overnight; percent of plate control window, DMSO zero; GFP/RFP ratio change, % at 20 µM; hit rate 0.061% among 360,000; AID 651647;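 active = GFP/RFP ratio change of at least 30% with cell ATP level not reduced by more than half and red fluorescence within 50% of control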
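Read-out: GFP/RFP fluorescence ratio; Test system: RFP-PRO-GFP reporter HT1080 cells; Compound dosing: single-point 20 µM compound, 1% DMSO; Times: overnight compound exposure at 37 °C.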
MPTP inh – blocks calcium-induced mitochondrial swelling; isolated mouse mitochondria, Ca2+ swelling absorbance, 30 min; inhibition, % at 10 µM; hit rate 1.4% among 360,000; AID 602449;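 active = inhibition of 50% or more, scaled per plate between neutral and stimulator controls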;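 note: 0% = DMSO wells given calcium and 100% = 1 mM EGTA wells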
SKN-1 block – C. elegans SKN-1 inhibition | C. elegans VP596 Pgst-4::GFP/RFP ratio, acrylamide-induced, 24 h | inhibition, % at 21.8 µM | hit rate 0.49% among 360,000;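 active = interference check ratio from 0.5 to 1.5 plus GFP to RFP signal ratio inhibition reaching or exceeding a fixed threshold, cut at about 30% in these data, passing the limit was not always enough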
* = called active by the depositor; i = inactive; nt = no result shown. Rows were chosen to be rich in hits. Some 4.7% of all compounds tested hit in one or more screens of this group.

SMILES	ADAM17 inh	NR3A LBD binder	ADAM10 inh	MT1-MMP act inh	MPTP inh	SKN-1 block
COc1cc(CNC(C)(C)CO)cc(Br)c1OCc1ccc(Cl)cc1	-4	-3	-1	-16	13	55*
O=C(O)c1ccccc1C(=O)Nc1n[nH]c(=S)s1	5	14*	-6	3	1	16
CCCCn1c(N)c(N(CC(C)C)C(=O)c2ccc(-c3ccc(C(C)=O)cc3)o2)c(=O)[nH]c1=O	-39	3	-149	-5	-1	7
O=C(C(=O)N1CCN(c2ccccc2)CC1)c1c[nH]c2ccccc12	-4	2	-4	3	1	0
O=[N+]([O-])c1ccc(N/N=C/c2c[nH]c3ccccc23)c(S(=O)(=O)Nc2ccc(Cl)cc2)c1	0	513*	2	-82	23	10
CCOC(=O)c1c(CCl)nc2ccccc2c1-c1ccccc1	-52	-1	-165	-107	3	3
Cc1[nH]c2ccccc2c1SCc1ccccc1	6	-4	2	0	2	40*
O=C(NC(=S)NNC(=O)[C@H]1C[C@@H]1c1ccccc1)c1ccc(F)cc1	-4	-2	-3	8	0	-11
Fc1ccc(NC(=S)N2CCOCC2)cc1Cl	-3	0	-2	-1	0	-1
O=C(CN1C(=O)/C(=C2/SC(=S)N(CCS(=O)(=O)O)C2=O)c2ccccc21)Nc1cccc(C(F)(F)F)c1	5	8	8	1	-1	14
Cc1c(C(=O)Nc2ccccc2)sc2nc(-c3ccccc3)cn12	5	26*	13	8	4	26
CCOC(=O)c1c(C)[nH]c(N=Nc2cccc(OC)c2)c1C	1	-11	9	-1	0	12
CCOC(=O)c1cc(-c2ccccc2)nn1CC1CC(c2ccc(Cl)cc2)=NO1 (centres undefined)	-1	-14	9	1	-1	5
Cn1c(=O)c2[nH]c(Cc3cccc(O)c3)nc2n(C)c1=O	-4	-2	-3	1	0	6
C/C(=N\OC(=O)c1ccc(F)cc1)c1sc(-c2ccccc2)nc1C	-5	11*	-4	-3	-2	1
CC(C)Nc1nc(-c2ccncc2)nc(-c2ccc(Cl)cc2)c1C#N	-4	10*	-14	-1	0	4
O=c1[nH]c(C2CCN(S(=O)(=O)c3ccc4c(c3)OCCO4)CC2)nc2c1nnn2Cc1cccc(F)c1	2	-2	7	2	1	-20
O=C1/C(=C\c2cccnc2)SC(=S)N1c1ccc(F)cc1	-2	-1	0	2	-1	-5
COc1cccc(NC(=O)/C=C/c2ccccc2[N+](=O)[O-])c1	1	27*	11	2	2	13
O=C(COc1ccc(Cl)cc1)NCCNC(=O)c1cnccn1	0	-2	7	2	1	12
CCN1CCc2c(C#N)c(N3CCOCC3)nc(N3CCOCC3)c2C1	-31	27*	-96	2	-1	-9
C=CCOC(=O)C1=C(C)NC(=S)NC1/C=C/c1ccccc1 (centres undefined)	-3	-3	-2	-5	-3	-43
COc1ccccc1N(C(=O)CCl)c1cn(C(C)=O)c2ccccc12	-7	1	-2	-25	1	0
Cc1cc(SCC(=O)Nc2ccccc2)n2ncc(-c3ccccc3)c2n1	-2	32*	-20	-4	44	-2
CC1CCCN(C(=O)c2ccc3c(=O)n(C4CCCC4)c(=S)[nH]c3c2)C1 (centres undefined)	-1	-4	3	-5	19	12
SMILES	ADAM17 inh	NR3A LBD binder	ADAM10 inh	MT1-MMP act inh	MPTP inh	SKN-1 block
N/C(=N\OC(=O)c1ccc2ccccc2c1)c1ccc(Br)cc1	-5	24*	-10	2	5	-4
CCOC(=O)c1c(C)n(C)c2cc(Br)c(C(=O)OC)cc12	1	1	13	10	2	31
O=C(N/N=C/c1c[nH]c2ccccc12)c1cc(Cl)ccc1O	-24	36*	-52	5	0	4
O=[N+]([O-])c1ccc(S(=O)(=O)Nc2cccc(-c3ccc(N4CCOCC4)nn3)c2)cc1	-1	72*	-3	5	-1	-1
Clc1ccc(SCCOCCN2CCCCCC2)cc1	0	0	5	2	5	10
CC1=C(c2ccccc2)[N+](=O)C2(CCCCC2)N1[O-]	-4	-1	2	-4	2	5
O=C(Nc1nccs1)c1ccc(-c2ccc(F)c(Cl)c2)o1	2	14*	-10	4	0	32
COc1cc(/C=N/NC(=O)c2ccccc2)ccc1O	4	2	-1	0	0	-9
Nc1nc(-c2ccc(Cl)cc2)cs1	-5	nt	-1	nt	nt	nt
Cc1ccn2cc(-c3cccc(NC(=O)c4cccs4)c3)nc2c1	-5	1	2	3	1	-10
COc1ccc(-c2csc(NC(=O)CN3C(=O)C4CCCCC4C3=O)n2)cc1OC (centres undefined)	0	12*	7	3	2	-10
Cc1ccc(C)c(NC(=O)CSc2nnc(-c3n[nH]c4ccccc34)o2)c1	-3	-8	2	0	4	0
COc1ccc(CCNC(=O)CSc2nnc(Cn3c(=O)sc4ccccc43)n2C)cc1OC	nt	11*	nt	0	-2	-9
Cc1ccc(S(=O)(=O)N2CCN(C(=O)COC(=O)COc3ccc(Br)cc3)CC2)c(C)c1	2	-1	-3	4	0	1
O=C(NN=Cc1ccc2c(c1)OCO2)c1ccncc1	0	25*	-15	-6	-2	4
O=c1c2ccccc2nc(/C=C/c2c[nH]c3ccccc23)n1-c1ccc([N+](=O)[O-])cc1	-3	26*	-5	1	3	13
N#C/C(=C\c1ccc(-c2ccc(F)cc2)o1)C(=O)Nc1nc(-c2cccs2)cs1	1	19*	11	-16	10	9
O=C(CCCCCn1c(=S)[nH]c2ccc(N3CCOCC3)cc2c1=O)NCc1ccc(Cl)cc1	-5	-1	-22	2	3	0
COc1ccc2nc(C)cc(SCC(=O)N/N=C/c3ccc(O)cc3O)c2c1	-5	25*	-11	-1	4	-6
